The values below come from PubChem BioAssay.

The source made the active and inactive calls.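 How the source made its calls, unless noted: active means viability at or below 10% of carrier control in both of two separate runs; inconclusive means viability at or below 10% in only one of the two runs; inactive means the rest.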

A short description of experiment [1]: Her2 expression decrease, cell viability multiplex – SKBR3 breast tumor cells, AlphaScreen, ATP viability, primary screen (AID 461;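 active means Her2 level under about 52% in both replicate screens, with viability over 70% of control, limit read from the data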;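 on Her2 level: lower value means less Her2 protein in the cells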;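 on viability: percent of carrier control wells set as 100% viability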). The note with it: SKBR3 Her2 protein level, 18-24 h, measured here: SKBR3 viability, ATP luminescence, at 10 µM. A general note: Bead proximity is the source of the signal in Alpha formats.
The target in experiment [2] is Receptor tyrosine-protein kinase erbB-2 (Homo sapiens) (UniProt P04626). The description is as above. The note with it: 18-24 h, at 10 µM, stronger effect = lower value.
Sequence of Receptor tyrosine-protein kinase erbB-2 (Homo sapiens) (P04626 whole entry, looked up): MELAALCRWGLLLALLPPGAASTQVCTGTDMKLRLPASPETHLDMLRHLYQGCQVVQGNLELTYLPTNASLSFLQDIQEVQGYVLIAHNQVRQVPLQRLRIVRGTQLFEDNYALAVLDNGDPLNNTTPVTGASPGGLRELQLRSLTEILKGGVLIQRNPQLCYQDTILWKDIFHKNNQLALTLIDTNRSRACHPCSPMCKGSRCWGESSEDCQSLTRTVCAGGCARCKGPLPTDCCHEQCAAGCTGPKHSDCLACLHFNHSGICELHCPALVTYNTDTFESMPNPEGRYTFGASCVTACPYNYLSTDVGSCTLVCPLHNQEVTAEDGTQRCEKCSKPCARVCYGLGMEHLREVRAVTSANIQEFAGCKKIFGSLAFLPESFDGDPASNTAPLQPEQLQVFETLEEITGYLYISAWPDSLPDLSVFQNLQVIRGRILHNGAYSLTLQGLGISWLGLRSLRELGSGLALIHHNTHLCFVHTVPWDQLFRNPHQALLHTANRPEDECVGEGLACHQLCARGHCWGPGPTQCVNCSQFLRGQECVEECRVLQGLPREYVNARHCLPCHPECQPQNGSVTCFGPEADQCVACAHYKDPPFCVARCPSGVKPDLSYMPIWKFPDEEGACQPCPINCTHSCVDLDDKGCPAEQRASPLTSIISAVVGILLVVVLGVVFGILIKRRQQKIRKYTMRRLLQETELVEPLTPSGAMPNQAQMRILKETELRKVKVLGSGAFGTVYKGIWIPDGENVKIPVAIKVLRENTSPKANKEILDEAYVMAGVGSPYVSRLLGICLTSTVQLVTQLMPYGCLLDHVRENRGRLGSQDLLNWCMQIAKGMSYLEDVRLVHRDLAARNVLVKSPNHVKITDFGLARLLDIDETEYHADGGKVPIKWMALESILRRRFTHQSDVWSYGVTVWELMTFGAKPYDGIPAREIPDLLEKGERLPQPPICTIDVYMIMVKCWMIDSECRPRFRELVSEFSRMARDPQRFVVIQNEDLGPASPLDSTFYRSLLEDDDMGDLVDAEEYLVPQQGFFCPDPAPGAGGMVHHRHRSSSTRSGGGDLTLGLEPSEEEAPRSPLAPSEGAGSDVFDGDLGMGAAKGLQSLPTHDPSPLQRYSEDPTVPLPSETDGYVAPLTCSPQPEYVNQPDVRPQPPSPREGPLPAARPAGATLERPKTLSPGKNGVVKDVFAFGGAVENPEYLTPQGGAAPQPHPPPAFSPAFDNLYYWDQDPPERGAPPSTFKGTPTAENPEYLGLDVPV
Experiment [3] in a line: reduced viability of SK-BR-3 breast cancer cells – cell-based, 24 h, human, pilot screen (AID 572).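 Further: compound exposure lasted between 18 and 24 h rather than exactly 24 h; 100% = carrier-treated control wells.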 The note with it: SK-BR-3 viability, CellTiter-Glo luminescence, at 10 µM, stronger effect = lower value.
The nature of experiment [4]: HUVEC growth inhibition – cell-based, human, primary screen (AID 575;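 active means viability at or below 30% in both replicate assays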;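 further: 100% = median of untreated cell wells with 0.1% DMSO on each plate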). The note with it: HUVEC proliferation, CellTiter-Glo luminescence, 72 h; at 10 µM; stronger effect = lower value. The essentials:
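Material: primary human umbilical vein endothelial cells / Schedule: 72 h exposure, 37 °C, 5% CO2, 30 min RT equilibration / Signal: ATP-based CellTiter-Glo luminescent read / Read-out basis: percent of median DMSO-control luminescence / Control set: 32 DMSO-only cell-control wells (high), 32 MePR drug-control wells (low) per plate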

Experiment [5] in a line: H69AR cell proliferation blockers – human, duplicate replicates, primary screen (AID 580;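 active means viability at or under a set limit in both replicates, limit being median viability minus 3 SD, cut at about 48% in these data, passing the limit was not always enough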;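 further: 100% = mean luminescence of untreated wells and 0% = no signal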). The note with it: H69AR lung tumor cells viability, ATP luminescence, 72 h; at 10 µM; stronger effect = lower value.
A short description of experiment [6]: MRP1 drug-resistance reversers in H69AR cells – cell-based, doxorubicin co-treatment, pilot screen (AID 601;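 active means viability loss from added drug above about 55%, and viability with drug at most 40%, in both replicates, limit read from the data, passing the limit was not always enough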). The note with it: CellTiter-Glo, 72 h, at 10 µM; for differential viability (reversal): stronger effect = higher value.
Experiment [7] is described as follows: yeast transport mutant growth inhibition pilot in 384-well plates, post-Golgi transport modulator project (AID 636; in the data active means inhibition above about 31%). The note with it: absorbance 615 nm, about 18 h, stronger effect = higher value.
Experiment [8] in a line: growth suppression of yeast trafficking mutant, preliminary HTS, modulators of trafficking downstream of Golgi apparatus project, 1536-format plate, OD 615 nm (AID 637; in the data active means inhibition above about 30%). The note with it: yeast transport mutant growth, absorbance 615 nm, 18 h; stronger effect = higher value.
Setting [9] is: H69AR cells + 2 uM doxorubicin, measured here: viability with 2 uM doxorubicin, stronger effect = lower value.
[10] abbreviates: H69AR cells, compound alone cytotoxicity.

As to `COc1cc(C)nc(NS(=O)(=O)c2ccc(C)cc2)n1`, the viability (usually a read-out of living cells in per cent, often relative to untreated cells) in experiment [1] was 122%; in experiment [3], 122% (inactive); in experiment [4], 98.5% (inactive); in experiment [5] it was 84.9% (inactive); in experiment [6] (setting [9]), 86.2%; in experiment [6] (setting [10]) it was 84.9%. Further, the Her2 level in experiment [2] is 88% (inactive). Besides, the differential viability (reversal) in experiment [6] (H69AR cells + 2 uM doxorubicin) was -1.31% (inactive). Further, the inhibition – broadly, the change of the read-out against control, counted positive when it falls – in experiment [7] is -3.82% (inactive); in experiment [8], 0.65% (inactive).
`CCn1nc(CC(=O)Nc2nnc(CC(=O)N3CCCCC3)s2)c2ccccc2c1=O`: the viability in experiment [1] is 96%; in experiment [3] it was 96% (inactive); in experiment [4], 84.4% (inactive); in experiment [5] it was 97.5% (inactive); in experiment [6] (setting [9]), 92.7%; in experiment [6] (setting [10]), 97.5%. In experiment [2], the Her2 level was 102% (inactive). The differential viability (reversal) in experiment [6] (H69AR cells + 2 uM doxorubicin) is 4.77% (inactive). Moreover, the figures for the inhibition in experiment [7] and in experiment [8] were -0.52% (inactive) and -4.83% (inactive), respectively.
On to `COC(=O)c1cc(OC)c(OCc2cc(C(=O)OC)oc2C)c(OC)c1`, for which the viability is 95% in experiment [1]; 95% (inactive) in experiment [3]; 107% (inactive) in experiment [4]; 90.7% (inactive) in experiment [5]; 89.7% in experiment [6] (setting [9]); 90.7% in experiment [6] (setting [10]). For the same compound, the Her2 level in experiment [2] is 89.5% (inactive). The differential viability (reversal) in experiment [6] (H69AR cells + 2 uM doxorubicin) was 1.03% (inactive). The inhibition is -9.32% (inactive) in experiment [7] and 1.8% (inactive) in experiment [8].
In the case of `Cc1ccc(NC(=O)Nc2ccc3c(c2)N(C)C(=O)CS3)nc1`, the viability in experiment [1] is 108%; in experiment [3], 108% (inactive); in experiment [4] it was 45.5% (inactive); in experiment [5], 88.3% (inactive); in experiment [6] (setting [9]), 96.4%; in experiment [6] (setting [10]) it was 88.3%. For the same compound, in experiment [2], the Her2 level was 68.5% (inactive). The differential viability (reversal) in experiment [6] (H69AR cells + 2 uM doxorubicin) is -8.16% (inactive). Besides, the figures for the inhibition in experiment [7] and in experiment [8] were -3.73% (inactive) and -0.33% (inactive), respectively.
With `COc1cccc(CN2CCN(C(=O)CC(C)C)CC2)c1`, the viability in experiment [1] was 92.5%; in experiment [3] it was 92.5% (inactive); in experiment [4], 87.4% (inactive); in experiment [5], 86.4% (inactive); in experiment [6] (setting [9]) it was 88.7%; in experiment [6] (setting [10]), 86.4%. In addition, the Her2 level in experiment [2] was 76% (inactive). The differential viability (reversal) in experiment [6] (H69AR cells + 2 uM doxorubicin) is -2.34% (inactive). Also, the figures for the inhibition in experiment [7] and in experiment [8] were 0.77% (inactive) and -0.83% (inactive), respectively.
In the case of `O=C(Nc1ccccc1-c1ccccc1)NC1CCN(CC(=O)N2CCOCC2)CC1`, the viability is 98% in experiment [1]; 98% (inactive) in experiment [3]; 91.7% (inactive) in experiment [4]; 99.3% (inactive) in experiment [5]; 91.4% in experiment [6] (setting [9]); 99.3% in experiment [6] (setting [10]). Besides, the Her2 level in experiment [2] is 103% (inactive). Besides, in experiment [6] (H69AR cells + 2 uM doxorubicin), the differential viability (reversal) is 7.87% (inactive). Further, the inhibition in experiment [7] was -2.34% (inactive); in experiment [8], -3.11% (inactive).
`COc1ccccc1N(CC(=O)NCc1ccccc1)S(C)(=O)=O`: the viability in experiment [1] was 103%; in experiment [3] it was 103% (inactive); in experiment [4], 106% (inactive); in experiment [5], 97% (inactive); in experiment [6] (setting [9]), 93.9%; in experiment [6] (setting [10]) it was 97%. Further, in experiment [2], the Her2 level is 92.5% (inactive). Besides, the differential viability (reversal) in experiment [6] (H69AR cells + 2 uM doxorubicin) is 3.07% (inactive). The inhibition was -9.19% (inactive) in experiment [7] and -7.33% (inactive) in experiment [8].
As for `COc1ccccc1NC(=O)c1nnn(CC(=O)Nc2ccccc2)c1N`, the viability was 106% in experiment [1]; 106% (inactive) in experiment [3]; 70.5% (inactive) in experiment [4]; 90.7% (inactive) in experiment [5]; 97.6% in experiment [6] (setting [9]); 90.7% in experiment [6] (setting [10]). For the same compound, the Her2 level in experiment [2] is 81% (inactive). The differential viability (reversal) in experiment [6] (H69AR cells + 2 uM doxorubicin) is -6.95% (inactive). The values for the inhibition in experiment [7] and in experiment [8] were -5.47% (inactive) and -1.31% (inactive), respectively.
As to `COCCN1C(=O)C(=O)/C(=C(/O)c2cccc(S(=O)(=O)N(C)C)c2)C12C(=O)N(C)c1ccccc12` (stereo not given), the viability is 110% in experiment [1]; 110% (inactive) in experiment [3]; 110% (inactive) in experiment [4]; 99.5% (inactive) in experiment [5]; 95.9% in experiment [6] (setting [9]); 99.5% in experiment [6] (setting [10]). For the same compound, in experiment [2], the Her2 level is 91.5% (inactive). Further, the differential viability (reversal) in experiment [6] (H69AR cells + 2 uM doxorubicin) is 3.6% (inactive). Besides, the figures for the inhibition in experiment [7] and in experiment [8] were -7.76% (inactive) and -2.38% (inactive), respectively.
As to `CC1CCN(C(=O)CCNS(=O)(=O)c2ccccc2)CC1`, the viability in experiment [1] was 110%; in experiment [3] it was 110% (inactive); in experiment [4], 96.7% (inactive); in experiment [5], 92.8% (inactive); in experiment [6] (setting [9]), 92%; in experiment [6] (setting [10]), 92.8%. Besides, the Her2 level in experiment [2] was 118% (inactive). For the same compound, the differential viability (reversal) in experiment [6] (H69AR cells + 2 uM doxorubicin) is 0.83% (inactive). Further, the inhibition in experiment [7] is -3.9% (inactive); in experiment [8] it was -2.06% (inactive).
`COc1ccc(-n2ncc3c(=O)n(CC(=O)OCc4ccccc4)cnc32)cc1`: the viability in experiment [1] was 83%; in experiment [3], 83% (inactive); in experiment [4] it was 99.1% (inactive); in experiment [5], 97.8% (inactive); in experiment [6] (setting [9]) it was 85.8%; in experiment [6] (setting [10]) it was 97.8%. For the same compound, in experiment [2], the Her2 level is 104% (inactive). The differential viability (reversal) in experiment [6] (H69AR cells + 2 uM doxorubicin) was 12% (inactive). Further, the inhibition in experiment [7] is 0% (inactive); in experiment [8], 0.5% (inactive).
As for `CCOc1ccc2cc(C#N)c(SCC(=O)N3CCCC3)nc2c1`, the viability in experiment [1] was 71.5%; in experiment [3] it was 71.5% (inactive); in experiment [4], 85.3% (inactive); in experiment [5], 87.3% (inactive); in experiment [6] (setting [9]), 75.8%; in experiment [6] (setting [10]), 87.3%. For the same compound, the Her2 level in experiment [2] was 112% (inactive). Also, the differential viability (reversal) in experiment [6] (H69AR cells + 2 uM doxorubicin) was 11.5% (inactive). The figures for the inhibition in experiment [7] and in experiment [8] were 6.45% (inactive) and -3.64% (inactive), respectively.
As to `O=C(Nc1nccs1)c1ccc(COc2ccccc2Br)o1`, the viability was 118% in experiment [1]; 118% (inactive) in experiment [3]; 50.3% (inactive) in experiment [4]; 80.9% (inactive) in experiment [5]; 83.7% in experiment [6] (setting [9]); 80.9% in experiment [6] (setting [10]). For the same compound, in experiment [2], the Her2 level is 91.5% (inactive). Further, the differential viability (reversal) in experiment [6] (H69AR cells + 2 uM doxorubicin) was -2.83% (inactive). Further, the inhibition in experiment [7] is -2.27% (inactive); in experiment [8], -7.26% (inactive).
On to `Cc1ccccc1CSCC(=O)c1c(N)n(C)c(=O)n(C)c1=O`, for which the viability in experiment [1] was 86.5%; in experiment [3] it was 86.5% (inactive); in experiment [4], 106% (inactive); in experiment [5] it was 93.5% (inactive); in experiment [6] (setting [9]), 95.6%; in experiment [6] (setting [10]), 93.5%. In addition, in experiment [2], the Her2 level was 86.5% (inactive). Also, the differential viability (reversal) in experiment [6] (H69AR cells + 2 uM doxorubicin) was -2.12% (inactive). Also, the inhibition in experiment [7] is -2.37% (inactive); in experiment [8], -2.22% (inactive).
As to `Nc1nc(C2C(=O)CCCC2=O)cs1`, the viability is 97.5% in experiment [1]; 97.5% (inactive) in experiment [3]; 102% (inactive) in experiment [4]; 103% (inactive) in experiment [5]; 97.6% in experiment [6] (setting [9]); 103% in experiment [6] (setting [10]). Further, the Her2 level in experiment [2] is 99.5% (inactive). For the same compound, the differential viability (reversal) in experiment [6] (H69AR cells + 2 uM doxorubicin) is 5.64% (inactive). Further, the results for the inhibition in experiment [7] and in experiment [8] were -2.89% (inactive) and 4.1% (inactive), respectively.
For the compound `O=c1[nH]cnc2c1C1(CCCC1)Cc1ccccc1-2`, the viability in experiment [1] is 95.5%; in experiment [3], 95.5% (inactive); in experiment [4] it was 93.1% (inactive); in experiment [5], 100% (inactive); in experiment [6] (setting [9]), 88.7%; in experiment [6] (setting [10]), 100%. For the same compound, the Her2 level in experiment [2] is 90% (inactive). For the same compound, the differential viability (reversal) in experiment [6] (H69AR cells + 2 uM doxorubicin) is 11.5% (inactive). Further, the inhibition in experiment [7] is -0.26% (inactive); in experiment [8], -0.5% (inactive).
